Results on 2 compounds are retold here after ChEMBL document CHEMBL1146194, “The Anti-Trypanosoma cruzi activity of posaconazole in a murine model of acute Chagas' disease is less dependent on gamma interferon than that of benznidazole” (2007).

Molecules are shown by their SMILES.

Type in all cases: functional
Experiment [1] deals with Mus musculus. Put plainly: Mortality rate in Trypanosoma cruzi Y infected IL12 knock out C57BL/6 mouse Chagas disease model at 100 mg/kg, po after 20 days. Put shortly:
(§1)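 Male C57BL/6 mice aged 8–10 weeks (wild-type or cytokine KO) were infected i.p. with 5,000 Y-strain blood trypomastigotes. Treatment was oral, 100 mg/kg once daily in water with arabic gum, from 4 dpi for 20 consecutive days. Deaths were recorded up to 60 dpi, and mortality was given as deaths/total. Mean survival time assigned survivors a death time of exactly 60 days. Log rank and Peto-Peto-Wilcoxon tests were used.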

Experiment [2] has as its system Trypanosoma cruzi. The experiment can be described thus: Antimicrobial activity against Trypanosoma cruzi Y infected IL12 knock out C57BL/6 mouse Chagas disease model assessed as percent of cured mouse at 100 mg/kg, po after 20 days. Put shortly: (§2)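 Male mice, 8–10 weeks, infected i.p. with 5,000 blood trypomastigotes (Y strain, passaged in Swiss-Webster mice). From 4 dpi, dosed orally once daily for 20 consecutive days in water with arabic gum. Fresh tail blood examined to 60 dpi. Aparasitemic mice were then bled (0.5 ml), and blood was cultured in LIT medium at 28°C for 30–60 days. Cure means negative by both methods.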

The test system of experiment [3] is Mus musculus. Put plainly: Effect on survival in Trypanosoma cruzi Y infected C57BL/6 mouse Chagas disease model assessed as mean survival time at 100 mg/kg, po after 20 days. In short, it runs like this: as §1
Experiment [4] concerns Trypanosoma cruzi. Put plainly: Antimicrobial activity against Trypanosoma cruzi Y infected wild type C57BL/6 mouse Chagas disease model assessed as percent of cured mouse at 100 mg/kg, po after 20 days. In short, it runs like this: as §2
Experiment [5] relates to Trypanosoma cruzi. The experiment can be described thus: Antimicrobial activity against Trypanosoma cruzi Y infected IFN-gamma knock out C57BL/6 mouse Chagas disease model assessed as percent of cured mouse at 100 mg/kg, po after 20 days. In short, it runs like this:
as §2

The test system of experiment [6] is Mus musculus. Put plainly: Mortality rate in Trypanosoma cruzi Y infected wild type C57BL/6 mouse Chagas disease model at 100 mg/kg, po after 20 days. In short, it runs like this:
as §1

In experiment [7] the test system is Mus musculus. The experiment can be described thus: Effect on survival in Trypanosoma cruzi Y infected IFN-gamma knock out C57BL/6 mouse Chagas disease model assessed as mean survival time at 100 mg/kg, po after 20 days. Put shortly: as §1
In experiment [8] the test system is Mus musculus. Put plainly: Mortality rate in Trypanosoma cruzi Y infected IFN-gamma knock out C57BL/6 mouse Chagas disease model at 100 mg/kg, po after 20 days. In short, it runs like this: as §1
Experiment [9] deals with Mus musculus. Put plainly: Effect on survival in Trypanosoma cruzi Y infected IL12 knock out C57BL/6 mouse Chagas disease model assessed as mean survival time at 100 mg/kg, po after 20 days. In short, it runs like this:
as §1

For experiment [10], the system named is Mus musculus. The experiment can be described thus: Effect on survival in Trypanosoma cruzi Y infected IL12 knock out C57BL/6 mouse Chagas disease model assessed as mean survival time at 20 mg/kg, po twice daily after 20 days. In short, it runs like this:
(§3)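 Male C57BL/6 mice aged 8–10 weeks (wild-type or cytokine KO) were infected i.p. with 5,000 Y-strain blood trypomastigotes. From 4 dpi they received 20 mg/kg/day orally, split into two daily doses, for 20 days, in 2% methylcellulose with 0.5% Tween 80. Deaths were tracked to 60 dpi, and mortality was given as deaths/total. Mean survival time counted survivors as dying at 60 days. Log rank and Peto-Peto-Wilcoxon tests were used.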

The test system of experiment [11] is Mus musculus. Put plainly: Mortality rate in Trypanosoma cruzi Y infected IL12 knock out C57BL/6 mouse Chagas disease model at 20 mg/kg, po twice daily after 20 days. Put shortly:
as §3

In experiment [12] the test system is Mus musculus. The experiment can be described thus: Mortality rate in Trypanosoma cruzi Y infected wild type C57BL/6 mouse Chagas disease model at 20 mg/kg, po twice daily after 20 days. In short, it runs like this: as §3
In experiment [13] the test system is Trypanosoma cruzi. The experiment can be described thus: Antimicrobial activity against Trypanosoma cruzi Y infected IL12 knock out C57BL/6 mouse Chagas disease model assessed as percent of cured mouse at 20 mg/kg, po twice daily after 20 days. In short, it runs like this:
(§4)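 Male C57BL/6 mice aged 8–10 weeks (wild-type, IL-12p40 KO or IFN-γ KO) were infected i.p. with 5,000 blood trypomastigotes of the Y strain. From 4 dpi they were dosed orally at 20 mg/kg/day, split into two daily doses, for 20 consecutive days, in 2% methylcellulose with 0.5% Tween 80. Mice negative on fresh blood at 60 dpi had 0.5 ml orbital blood cultured in LIT medium at 28°C for 30–60 days. Cure meant negative on both tests.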

Experiment [14] deals with Mus musculus. Put plainly: Mortality rate in Trypanosoma cruzi Y infected IFN-gamma knock out C57BL/6 mouse Chagas disease model at 20 mg/kg, po twice daily after 20 days. Put shortly:
as §3

Experiment [15] relates to Trypanosoma cruzi. The experiment can be described thus: Antimicrobial activity against Trypanosoma cruzi Y infected IFN-gamma knock out C57BL/6 mouse Chagas disease model assessed as percent of cured mouse at 20 mg/kg, po twice daily after 20 days. In short, it runs like this:
as §4

Experiment [16] deals with Trypanosoma cruzi. The experiment can be described thus: Antimicrobial activity against Trypanosoma cruzi Y infected wild type C57BL/6 mouse Chagas disease model assessed as percent of cured mouse at 20 mg/kg, po twice daily after 20 days. Put shortly:
as §4

Experiment [17] concerns Mus musculus. Put plainly: Effect on survival in Trypanosoma cruzi Y infected C57BL/6 mouse Chagas disease model assessed as mean survival time at 20 mg/kg, po twice daily after 20 days. Put shortly: as §3
The subject of experiment [18] is Mus musculus. The experiment can be described thus: Effect on survival in Trypanosoma cruzi Y infected IFN-gamma knock out C57BL/6 mouse Chagas disease model assessed as mean survival time at 20 mg/kg, po twice daily after 20 days. In short, it runs like this: as §3

Consider `O=C(Cn1ccnc1[N+](=O)[O-])NCc1ccccc1` [BENZNIDAZOLE], for which the Activity is on record as 17% in the experiment with Mus musculus [1]; 39% in the experiment on Trypanosoma cruzi [2]; 86% with Trypanosoma cruzi [4]; 0% with Trypanosoma cruzi [5]; 0% in the experiment with Mus musculus [6]; 100% in the experiment on Mus musculus [8]. Further, the MST in the experiment with Mus musculus [3] is greater than 60 days; in the experiment on Mus musculus [7] it was 42.1 days; in the experiment with Mus musculus [9], 59.6 days.

Regarding `CC[C@@H]([C@H](C)O)n1ncn(-c2ccc(N3CCN(c4ccc(OC[C@@H]5CO[C@@](Cn6cncn6)(c6ccc(F)cc6F)C5)cc4)CC3)cc2)c1=O` [POSACONAZOLE], the MST is 59.2 days with Mus musculus [10], greater than 60 days in the experiment with Mus musculus [17] and 52.1 days with Mus musculus [18]. Further, the Activity is recorded as 23% in the experiment on Mus musculus [11]; 0% in the experiment with Mus musculus [12]; 35% with Trypanosoma cruzi [13]; 30% in the experiment on Mus musculus [14]; 15% in the experiment on Trypanosoma cruzi [15]; 89% in the experiment on Trypanosoma cruzi [16].
